Assay results published in ChEMBL document CHEMBL3232795, “Using 'biased-privileged' scaffolds to identify lysine methyltransferase inhibitors” (Bioorg Med Chem, 2014).
Calls of active or inactive are those of the source. No cut-off for these calls is given here.

Columns and labels:
[1] = biological target: T1, Histone-lysine N-methyltransferase SETD7 (Homo sapiens) (UniProt Q8WTS6); experiment: Inhibition of methyl-transferase activity in GST-tagged recombinant SET7/9 (unknown origin) expressed in Escherichia coli BL21 using H3(1-20)-cys-biotin as substrate at 40 uM preincubated for 5 mins followed by substrate addition by ELISA relative to control
T1 sequence (whole entry): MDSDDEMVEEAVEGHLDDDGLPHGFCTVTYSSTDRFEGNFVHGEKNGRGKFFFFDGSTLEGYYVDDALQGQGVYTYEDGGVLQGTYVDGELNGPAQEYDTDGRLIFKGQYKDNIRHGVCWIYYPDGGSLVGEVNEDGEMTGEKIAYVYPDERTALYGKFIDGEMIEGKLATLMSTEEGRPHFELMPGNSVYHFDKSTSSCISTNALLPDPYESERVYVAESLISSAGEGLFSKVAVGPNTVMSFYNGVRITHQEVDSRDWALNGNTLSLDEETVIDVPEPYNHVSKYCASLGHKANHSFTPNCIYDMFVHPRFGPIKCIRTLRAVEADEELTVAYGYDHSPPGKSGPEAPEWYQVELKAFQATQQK
How it was run: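 GST-fused SET7 (residues 52–366), expressed in bacteria. Enzyme at 2.8 nM with SAM (300 nM) in Tris pH 8.0 buffer (4% DMSO, BSA, EDTA, DTT, Triton X-100) on streptavidin plates, preincubated with compound 5 min at room temperature. Biotinylated H3(1–20)-cys substrate (900 nM) added, 5 min at 30 °C. Stopped with acetate pH 5.0. H3K4me1 detected with antibody, HRP secondary and chemiluminescence; signal given relative to DMSO control.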

[2] = biological target: T1, Histone-lysine N-methyltransferase SETD7 (Homo sapiens); experiment: Inhibition of SET7 (unknown origin)-mediated methylation of histone H3(1-20)cys-biotin at 15 to 50 uM after 5 mins by scintillation proximity assay in presence of [3H]-S-adenosyl-methionine
How it was run: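 SET7 (25 nM) with biotinylated H3(1–20)-cys peptide (900 nM) and compound (2% DMSO final) in Tris pH 8.5 buffer with BSA, EDTA and DTT, 5 min at 30 °C. Started with SAM (2 µM) carrying trace 3H-SAM (0.2 µM), 8 min at 30 °C. Quenched onto streptavidin SPA beads in acetate pH 5.0 with excess cold SAM, then counted. Background-subtracted CPM expressed as percent of DMSO control. Tested twice.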

[3] = biological target: T2, Histone-lysine N-methyltransferase EHMT2 (Homo sapiens, UniProt Q96KQ7); experiment: Inhibition of C-terminal GST-tagged human G9a-mediated-methylation of histone3 expressed in Escherichia coli BL21(DE3) by scintillation proximity assay
T2 sequence (Q96KQ7 whole entry): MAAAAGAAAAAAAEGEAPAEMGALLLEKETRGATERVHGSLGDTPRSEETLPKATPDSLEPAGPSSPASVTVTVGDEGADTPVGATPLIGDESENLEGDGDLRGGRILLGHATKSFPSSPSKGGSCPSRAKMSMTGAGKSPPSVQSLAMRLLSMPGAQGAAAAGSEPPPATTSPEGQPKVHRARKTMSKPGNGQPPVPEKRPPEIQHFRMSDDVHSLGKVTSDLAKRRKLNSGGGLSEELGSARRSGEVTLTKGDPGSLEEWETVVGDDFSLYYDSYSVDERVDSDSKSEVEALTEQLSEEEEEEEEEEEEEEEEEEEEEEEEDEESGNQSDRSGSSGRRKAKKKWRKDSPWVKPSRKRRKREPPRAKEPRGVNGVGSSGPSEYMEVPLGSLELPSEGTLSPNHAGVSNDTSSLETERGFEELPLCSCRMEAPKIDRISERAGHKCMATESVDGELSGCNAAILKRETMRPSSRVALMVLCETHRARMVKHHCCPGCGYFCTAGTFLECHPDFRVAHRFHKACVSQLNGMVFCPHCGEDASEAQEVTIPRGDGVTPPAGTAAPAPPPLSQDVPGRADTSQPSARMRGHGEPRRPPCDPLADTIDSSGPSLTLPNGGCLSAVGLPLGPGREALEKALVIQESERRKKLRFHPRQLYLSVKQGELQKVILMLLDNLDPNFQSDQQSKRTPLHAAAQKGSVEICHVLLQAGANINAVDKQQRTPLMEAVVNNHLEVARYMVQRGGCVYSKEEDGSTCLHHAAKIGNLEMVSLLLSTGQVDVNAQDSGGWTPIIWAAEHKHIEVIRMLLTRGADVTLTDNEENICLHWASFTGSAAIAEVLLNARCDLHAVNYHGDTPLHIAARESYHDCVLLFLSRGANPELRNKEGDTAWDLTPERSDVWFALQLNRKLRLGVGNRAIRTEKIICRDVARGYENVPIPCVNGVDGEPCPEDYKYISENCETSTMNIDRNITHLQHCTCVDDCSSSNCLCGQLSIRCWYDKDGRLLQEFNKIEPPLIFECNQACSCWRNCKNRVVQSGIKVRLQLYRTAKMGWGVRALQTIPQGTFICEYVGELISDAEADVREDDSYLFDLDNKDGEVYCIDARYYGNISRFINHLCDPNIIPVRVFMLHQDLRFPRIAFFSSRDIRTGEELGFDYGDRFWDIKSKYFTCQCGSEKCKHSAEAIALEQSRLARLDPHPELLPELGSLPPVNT

## Cc1ccc(-c2cccc3c2ccn3-c2cccc(CNc3cccc(C(=O)O)c3)c2)cc1
[1]
  inhibition: Active

## CC(=O)Nc1ccc(-c2cccc3c2ccn3-c2cccc(CNc3cccc(C(=O)O)c3)c2)cc1
[1]
  inhibition: Active

## O=C(O)c1cccc(S(=O)(=O)Nc2cccc(-n3ccc4c(-c5ccc(C(F)(F)F)cc5)cccc43)c2)c1
[2]
  inhibition: Active

## O=C(O)c1cccc(NCc2cccc(-n3ccc4c(-c5ccc(C(F)(F)F)cc5)ncnc43)c2)c1
[2]
  inhibition: Active

## O=C(O)c1cccc(NCc2cccc(-n3ccc4c(-c5ccc(C(F)(F)F)cc5)cccc43)c2)c1
[3]
  IC50: 26.4 µM
[2]
  inhibition: Active
[1]
  inhibition: Active

## O=C(O)c1cccc(NCc2cccc(-n3ccc4c(-c5ccccc5)cccc43)c2)c1
[1]
  inhibition: 50%

## O=C(O)c1cccc(SCc2cccc(-n3ccc4c(-c5ccccc5)cccc43)c2)c1
[1]
  inhibition: 50%

## O=C(O)c1cccc(NCc2cccc(-n3ccc4cc(-c5ccc(C(F)(F)F)cc5)cnc43)c2)c1
[2]
  inhibition: Active

## O=C(O)c1cccc(NCc2cccc(-n3ccc4c(-c5ccc6ccccc6c5)cccc43)c2)c1
[1]
  inhibition: Active

## O=C(O)c1cccc(SCc2cccc(-n3ccc4c(Br)cccc43)c2)c1
[1]
  inhibition: Active

## O=C(O)c1cccc(NCc2ccc(-n3ccc4c(-c5ccc(C(F)(F)F)cc5)ncnc43)s2)c1
[2]
  inhibition: Active

## O=[N+]([O-])c1ccc(S(=O)(=O)Nc2cccc(-n3ccc4c(-c5ccc(C(F)(F)F)cc5)cccc43)c2)cc1
[2]
  inhibition: Active

## O=C(O)c1ccc(S(=O)(=O)Nc2cccc(-n3ccc4c(-c5ccc(C(F)(F)F)cc5)cccc43)c2)cc1
[2]
  inhibition: Active

## N[C@@H](CCSCc1cccc(-n2ccc3cc(Br)ccc32)c1)C(=O)O
[1]
  inhibition: 12%

## O=C(O)c1cccc(CNc2cccc(-n3ccc4c(-c5ccc(C(F)(F)F)cc5)ncnc43)c2)c1
[2]
  inhibition: Active

## Cc1cc(O)c(C(=O)O)cc1S(=O)(=O)Nc1cccc(-n2ccc3c(-c4ccc(C(F)(F)F)cc4)cccc32)c1
[2]
  inhibition: Active

## O=C(O)c1ccccc1S(=O)(=O)Nc1cccc(-n2ccc3c(-c4ccc(C(F)(F)F)cc4)cccc32)c1
[2]
  inhibition: Active

## O=[N+]([O-])c1ccccc1S(=O)(=O)Nc1cccc(-n2ccc3c(-c4ccc(C(F)(F)F)cc4)cccc32)c1
[2]
  inhibition: Active

## O=C(O)c1ccc(-c2cccc3c2ccn3-c2cccc(CNc3cccc(C(=O)O)c3)c2)cc1
[1]
  inhibition: inactive

## O=[N+]([O-])c1cccc(S(=O)(=O)Nc2cccc(-n3ccc4c(-c5ccc(C(F)(F)F)cc5)cccc43)c2)c1
[2]
  inhibition: Active

## O=C(O)c1cccc(NCc2cccc(-n3ncc4cc(-c5ccc(C(F)(F)F)cc5)ccc43)c2)c1
[2]
  inhibition: Active

## O=C(O)c1cccc(NCc2cccc(-n3cnc4c(-c5ccc(C(F)(F)F)cc5)cccc43)c2)c1
[2]
  inhibition: Active

## O=C(O)c1cccc(SCc2cccc(-n3ccc4cc(Br)ccc43)c2)c1
[1]
  inhibition: Active

## CC(=O)Nc1nc(C)c(S(=O)(=O)Nc2cccc(-n3ccc4c(-c5ccc(C(F)(F)F)cc5)cccc43)c2)s1
[2]
  inhibition: Active

## O=C(O)CCCSCc1cccc(-n2ccc3cc(Br)ccc32)c1
[1]
  inhibition: Active

## CS(=O)(=O)c1ccc(S(=O)(=O)Nc2cccc(-n3ccc4c(-c5ccc(C(F)(F)F)cc5)cccc43)c2)cc1
[2]
  inhibition: Active

## O=C(O)c1cccc(NCc2cccc(-n3ccc4cc(-c5ccc(C(F)(F)F)cc5)ccc43)c2)c1
[2]
  inhibition: Active
